Laboratory results reported in PubChem BioAssay AID720508 (The Scripps Research Institute Molecular Screening Center, 2013).
Screen size: about 370,000 compounds; about 500 (0.14%) were called active.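 How the source made its calls: active means inhibition above the mean of compounds falling within the control limits plus 3 SD of them (cut at about 14% in these data); inactive means the rest.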 The list comes from a sample in which actives are over-represented; it also holds similar structures and randomly drawn compounds.

Target: Fibrinogen beta chain (Homo sapiens) (UniProt P02675)
Assay: small molecules displacing Tn7 from DD(E) complex – biochemical, fluorescence polarization, human fibrin, Tn7 probe, primary screen (AID 720508);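 further: 0% = plate median of compound wells and 100% = 10 µM Aha-Tn7 peptide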
Settings: FP displacement of FITC-Tn7 peptide from fibrin DD(E); at 8.3 µM; stronger effect = higher value; 0% = median of compound wells per plate
Procedure, shortened: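 Assay system: Human fibrin DD(E) protein | Medium: Tris buffer with calcium and detergent, pH 7.8 | Reagent: 0.1 µM fluorescent Tn7 | Compound dosing: Single point at 8.3 µM | Times: 10 min preincubation, 3 h with tracer, room temperature | Detection: Fluorescence polarization of the labelled Tn7 tracer | Controls: Aha-Tn7 high control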

Fibrinogen beta chain (Homo sapiens), sequence (P02675 whole entry, looked up): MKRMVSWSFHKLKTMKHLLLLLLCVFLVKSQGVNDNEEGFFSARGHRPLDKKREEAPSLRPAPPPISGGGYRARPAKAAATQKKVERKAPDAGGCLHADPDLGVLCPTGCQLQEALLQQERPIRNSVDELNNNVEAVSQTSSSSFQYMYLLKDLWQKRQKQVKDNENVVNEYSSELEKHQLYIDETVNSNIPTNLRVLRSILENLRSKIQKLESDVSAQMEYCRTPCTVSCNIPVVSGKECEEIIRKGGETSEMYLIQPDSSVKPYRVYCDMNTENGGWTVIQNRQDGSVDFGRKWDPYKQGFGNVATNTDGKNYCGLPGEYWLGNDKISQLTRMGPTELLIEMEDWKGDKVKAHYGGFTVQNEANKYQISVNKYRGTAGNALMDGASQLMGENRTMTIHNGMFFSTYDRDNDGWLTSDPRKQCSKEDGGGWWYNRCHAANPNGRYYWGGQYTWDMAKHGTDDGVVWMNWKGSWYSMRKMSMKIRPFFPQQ

Q: `COc1ccc(-c2nc(CCNC(=O)c3ccc(Br)o3)cs2)cc1` was tested. Which inhibition did it give?
A: 16.8% (active)

Q: `Clc1ccc(CN2CCCCCC2)cc1Cl` was tested. Which inhibition did it give?
A: 1.42% (inactive)

Q: How did the inhibition turn out when `CCCCOC(=O)NCN1C(=O)C2C3C=CC(C3)C2C1=O` (centres undefined) was run?
A: 12.4% (inactive)

Q: For `Cc1ccc(-n2c(SCC(=O)Nc3cccc4ccccc34)nnc2-c2ccccn2)cc1`, which inhibition is on record?
A: 1.64% (inactive)

Q: `CC(C)NC(=O)C1(C)CCCCN1Cc1cccc(C(F)(F)F)c1` (centres undefined) was tested. Which inhibition did it give?
A: 1.37% (inactive)

Q: How did the inhibition turn out when `Cc1nn(C)cc1N1C(=O)c2cccc3c(N)ccc(c23)C1=O` was run?
A: 28.7% (active)

Q: `Cc1ccc(OCc2nc(C#N)c(N3CCCC3)o2)cc1` was tested. Which inhibition did it give?
A: 0.61% (inactive)

Q: How did the inhibition turn out when `O=S(=O)(c1cccc(-c2nnc(SC(F)F)n2-c2ccccc2)c1)N1CCCCC1` was run?
A: 3.4% (inactive)

Q: Which inhibition does the source give for `CC1CC1C(=O)OCC(=O)c1c(N)n(C)c(=O)n(C)c1=O` (centres undefined) here?
A: -2.99% (inactive)

Q: With `O=S(=O)(c1ccc(-c2ccno2)s1)N1CCCCC1` as the compound, how does the inhibition read?
A: -8.93% (inactive)

Q: How did the inhibition turn out when `CN1C(=O)c2cccc3c(N)ccc(c23)C1=O` was run?
A: 24.4% (active)

Q: How did the inhibition turn out when `C=CCn1c(SCC(=O)c2c(N)n(C)c(=O)n(C)c2=O)nc2sc(CC)cc2c1=O` was run?
A: 3.02% (inactive)

Q: For `Cc1ccc(C)c(NS(=O)(=O)c2c(C)[nH]c(C)c2C(=O)N2CCCCC2)c1`, which inhibition is on record?
A: -9.23% (inactive)

Q: `CC1CCCCC12NC(=O)N(CC(=O)OCc1c(F)cccc1Cl)C2=O` (centres undefined) was tested. Which inhibition did it give?
A: 5.49% (inactive)

Q: `Cn1c(CC(=O)NNC(=O)c2ccccc2F)nc2ccccc21` was tested. Which inhibition did it give?
A: 14.2% (active)

Q: For `O=C(COC(=O)c1ccc([N+](=O)[O-])cc1Cl)NC(=O)c1ccccc1`, which inhibition is on record?
A: 17.7% (active)

Q: How did the inhibition turn out when `COc1cccc(N2CC(NS(=O)(=O)c3ccc(Cl)cc3)CC2=O)c1` (centres undefined) was run?
A: -2.23% (inactive)

Q: With `CCn1c(C)nc2c1C(=O)c1ccccc1C2=O` as the compound, how does the inhibition read?
A: -6.92% (inactive)

Q: How did the inhibition turn out when `C=CCOc1c2ccc(C(=O)N(CC)c3ccc(OC)cc3)cc2nn1C` was run?
A: 1.93% (inactive)

Q: `CCOc1ccc(NC(=O)CCS(=O)(=O)c2ccc3c(c2)CCCN3C(=O)CC)cc1` was tested. Which inhibition did it give?
A: -5.9% (inactive)

Q: With `CC(C)=CCCC1(C)C=Cc2c(ccc3c2[nH]c2cc(O)c(C)cc23)O1` (centres undefined) as the compound, how does the inhibition read?
A: -5.67% (inactive)

Q: Which inhibition does the source give for `O=C(NCc1ccco1)C1CCCN1S(=O)(=O)c1ccccc1C(F)(F)F` (centres undefined) here?
A: -1.12% (inactive)

Q: With `CN(Cc1ccccc1)CC(O)COc1ccc(CNCc2cc3ccccc3s2)cc1` (centres undefined) as the compound, how does the inhibition read?
A: 5.14% (inactive)

Q: `COc1cc(C(=S)N2CCOCC2)ccc1O` was tested. Which inhibition did it give?
A: 14.7% (active)

Q: For `O=C(Cn1cnc2c(nnn2Cc2ccc(F)cc2)c1=O)NCc1ccc2c(c1)OCO2`, which inhibition is on record?
A: -1.63% (inactive)

Q: For `CC12CCC(C(=O)N(CCC#N)CCC#N)(CC1=O)C2(C)C` (centres undefined), which inhibition is on record?
A: 1.78% (inactive)

Q: For `CCOC(=O)C1(S(=O)(=O)c2ccc(Cl)cc2)CCN(Cc2ccccc2)CC1`, which inhibition is on record?
A: 7.42% (inactive)

Q: For `Cc1cccc(C)c1Nc1c(-c2ccccc2O)nc2ncccn12`, which inhibition is on record?
A: 2.35% (inactive)

Q: For `COC(=O)[C@]12CCCCC=C1N(Cc1ccc(Cl)cc1Cl)C(=O)[C@H](CC(=O)NCc1cccc3ccccc13)C2`, which inhibition is on record?
A: -3.23% (inactive)

Q: How did the inhibition turn out when `Cn1c(=O)[nH]c(=O)c2c1nc(CN1CCN(c3ccccc3F)CC1)n2CCc1ccccc1` was run?
A: 6.89% (inactive)

Q: For `CSC1=NC2(C)CCCCC2C12C=CC(=O)C=C2` (centres undefined), which inhibition is on record?
A: 6.72% (inactive)

Q: Which inhibition does the source give for `CC[C@@H]1CCCCc2ccccc2[C@@H](C(=O)C[C@H](O)CC(C)=O)OC1=O` here?
A: 1.6% (inactive)

Q: `COc1ccc(-n2c(SCC(=O)Nc3sc4c(c3C#N)CCCC4)nnc2-c2ccc(O)cc2)cc1` was tested. Which inhibition did it give?
A: -4.29% (inactive)

Q: With `O=S1(=O)CC(N2CCN(Cc3ccccc3F)CC2)CN1Cc1cn(Cc2cccc(C(F)(F)F)c2)nn1` (centres undefined) as the compound, how does the inhibition read?
A: 1.27% (inactive)

Q: How did the inhibition turn out when `CN(C)S(=O)(=O)c1ccc(N/C=C(\[N+](=O)[O-])S(=O)(=O)c2ccccc2)cc1` was run?
A: -0.82% (inactive)

Q: Which inhibition does the source give for `CN(C)CCNC(=O)C(C(=O)c1ccccc1)n1ccccc1=O` (centres undefined) here?
A: 8.86% (inactive)

Q: `O=C(CSc1nncn1-c1cccnc1)N1CCOCC1` was tested. Which inhibition did it give?
A: -3.73% (inactive)

Q: With `CC(C)(C)c1cc(CN2CCN(CCC#N)CC2)cc(C(C)(C)C)c1O` as the compound, how does the inhibition read?
A: 13.8% (active)

Q: Which inhibition does the source give for `Cc1cc2nc3c(=O)[nH]c(=O)nc-3n(C[C@H](O)[C@H](O)[C@H](O)CO)c2cc1C` here?
A: 24.1% (active)

Q: How did the inhibition turn out when `CC(C)[C@@H](C(=O)OCC(=O)c1ccc2c(c1)NC(=O)CO2)N1C(=O)c2ccccc2C1=O` was run?
A: -6.7% (inactive)

Q: For `CCCC(=O)N1CCC(CCC(=O)NC2CC2)CC1`, which inhibition is on record?
A: -7.44% (inactive)

Q: How did the inhibition turn out when `CN(C(=O)C1CCN(c2ncnc3c2nc2n3CCCCC2)CC1)C1CCCCC1` was run?
A: -2.26% (inactive)

Q: Which inhibition does the source give for `COc1ccc(S(=O)(=O)N(C)CC(=O)N2CCCC2)cc1Cl` here?
A: -5.85% (inactive)

Q: Which inhibition does the source give for `CN1c2ccc(C=O)c3c(C=O)ccc(c23)N(C)C1(C)C` here?
A: 16.9% (active)

Q: How did the inhibition turn out when `NC(=O)c1ccc(N2CCCC2)nc1` was run?
A: 2.52% (inactive)

Q: With `CCOC(=O)c1ccc(NC(=O)c2ccc(NC(=O)C3CCCO3)cc2)cc1` (centres undefined) as the compound, how does the inhibition read?
A: 8.18% (inactive)

Q: Which inhibition does the source give for `CCO/N=C(/C)c1c(O)cc(-c2ccccc2)n(-c2ccccc2)c1=O` here?
A: 0.3% (inactive)

Q: For `O=C(Nc1cccc(C(=O)NC2CC2)c1)c1ccc(F)c(S(=O)(=O)N2CCOCC2)c1`, which inhibition is on record?
A: 6.51% (inactive)

Q: How did the inhibition turn out when `COc1cc(C(=S)NC2CCCCC2)ccc1O` was run?
A: 2.78% (inactive)

Q: For `Nc1nc(Br)c2ccccc2c1-c1ccc(F)cc1`, which inhibition is on record?
A: -1.53% (inactive)

Q: With `Cc1cc(C(=O)COc2ccc(Br)cc2F)c(C)n1C1CC1` as the compound, how does the inhibition read?
A: 1.64% (inactive)

Q: `O=c1o[nH]c(-c2ccccc2)c1N=Nc1c(F)cccc1Cl` was tested. Which inhibition did it give?
A: 1.8% (inactive)

Q: Which inhibition does the source give for `Cc1nn(C)c(C)c1S(=O)(=O)N1CCc2ccccc21` here?
A: -4.06% (inactive)

Q: For `O=C1NC(=Nc2ccc(Cl)cc2)SC1Cc1cccc(Cl)c1Cl` (centres undefined), which inhibition is on record?
A: 0.11% (inactive)

Q: How did the inhibition turn out when `CCOC(=O)N1CCC(=NNC(N)=O)CC1` was run?
A: 0.3% (inactive)

Q: For `Cc1ccc(N(C(=O)C(F)(F)F)C(C(=O)NC2CCCCC2)c2ccncc2)cc1C` (centres undefined), which inhibition is on record?
A: 5.16% (inactive)

Q: Which inhibition does the source give for `Cc1nn(C(C)(C)C)c(OC(=O)CC(C)C)c1S(=O)(=O)c1ccccc1` here?
A: 1.04% (inactive)

Q: With `CC(Oc1ccccc1)C(=O)Nc1oc(-c2ccco2)c(-c2ccco2)c1C#N` (centres undefined) as the compound, how does the inhibition read?
A: 2.07% (inactive)

Q: `O=C(COC(=O)CCOc1ccccc1)Nc1cc(S(=O)(=O)N2CCCCC2)ccc1Cl` was tested. Which inhibition did it give?
A: 3.01% (inactive)

Q: With `O=C(COC(=O)c1ccc(N2CCCC2=O)cc1)c1ccc(OC(F)F)cc1` as the compound, how does the inhibition read?
A: -9.52% (inactive)

Q: For `COc1cc(OC)cc(C(=O)NNC(=O)CNC(=O)c2ccc(Br)o2)c1`, which inhibition is on record?
A: 3.03% (inactive)

Q: How did the inhibition turn out when `COc1ccccc1-c1sc2ccccc2c1C#CC1(O)CCCCC1` was run?
A: 1.77% (inactive)

Q: `CCC(=O)N1CCN=C1SCc1ccc(F)cc1` was tested. Which inhibition did it give?
A: 1.78% (inactive)

Q: `CC(C)[C@H](NC(=O)N1CCn2c1nc1ccccc12)C(=O)NCc1ccc2c(c1)OCO2` was tested. Which inhibition did it give?
A: 1.52% (inactive)

Q: Which inhibition does the source give for `COCCNC(=O)CSc1nc2c(n1-c1ccccc1)CCCC2` here?
A: -3.74% (inactive)

Q: How did the inhibition turn out when `Oc1ccccc1-c1cc(-c2ccc(Cl)cc2)n[nH]1` was run?
A: -0.94% (inactive)

Q: With `Cc1ccc(NC(=O)CN(C)C(=O)c2ccc(Cl)c(S(=O)(=O)NCc3ccco3)c2)cc1` as the compound, how does the inhibition read?
A: -3.83% (inactive)

Q: For `OCC1(Cc2ccccc2C(F)(F)F)CCN(Cc2ccncc2)CC1`, which inhibition is on record?
A: -3.68% (inactive)

Q: `COC(=O)CNc1nc(Cl)nc(N2CCC(C)CC2)n1` was tested. Which inhibition did it give?
A: 7.41% (inactive)

Q: For `COc1ccc(S(=O)(=O)N2CCOCC2)cc1NC(=O)CSc1nnc(NC2CC2)s1`, which inhibition is on record?
A: -0.34% (inactive)

Q: With `CCc1nc2c(OCc3ccc(F)c(F)c3)cccn2c1N(C)C(=O)c1ccco1` as the compound, how does the inhibition read?
A: 7.1% (inactive)

Q: `CC(C)(C)c1ccccc1NC(=O)CN1C(=O)NC2(CCCC2)C1=O` was tested. Which inhibition did it give?
A: -0.76% (inactive)

Q: Which inhibition does the source give for `C[C@H](CO)N1C[C@H](C)[C@@H](CN(C)S(=O)(=O)c2ccc(F)cc2)Oc2ccc(NC(=O)CCC(F)(F)F)cc2C1=O` here?
A: -0.61% (inactive)

Q: How did the inhibition turn out when `COc1ccc(Br)c2c1C(=O)CC2` was run?
A: -5.83% (inactive)
